# Experiments:
# Assay type in all cases: functional
# HL-60(TB) = assay: Growth inhibition of human HL-60(TB) cells after 48 hrs by SRB assay; details: HL-60, 48 h
# Outline: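 NCI 60-cell-line screen: cells grown in RPMI1640 with 5% fetal calf serum and 2 mM L-glutamine, preincubated 24 h, then exposed to compound in DMSO at five concentrations (10^-4 to 10^-8 M) for 48 h continuous exposure. Growth estimated by sulforhodamine B protein assay; reported as pGI50 (-log molar concentration inhibiting net cell growth by 50%).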
# K562 = assay: Growth inhibition of human K562 cells after 48 hrs by SRB assay; details: K562, 48 h
# Outline: (§1)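 NCI 60-cell-line screen. Cells grown in RPMI1640 with 5% fetal calf serum and 2 mM L-glutamine, with inoculum density set by cell line. Preincubated 24 h, then given compound in DMSO at 10^-4 to 10^-8 M (five 10-fold steps) for 48 h continuous exposure. Growth measured by SRB protein assay. GI50, TGI and LC50 reported as –log molar.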
# SR = assay: Growth inhibition of human SR cells after 48 hrs by SRB assay; outline: as §1
# EKVX = assay: Growth inhibition of human EKVX cells after 48 hrs by SRB assay; outline: as §1
# HOP-62 = assay: Growth inhibition of human HOP62 cells after 48 hrs by SRB assay; details: HOP-62, 48 h; outline: as §1
# NCI-H322M = assay: Growth inhibition of human NCI-H322M cells after 48 hrs by SRB assay; outline: as §1
# NCI-H460 = assay: Growth inhibition of human NCI-H460 cells after 48 hrs by SRB assay; details: NCI-H460, 48 h; outline: as §1
# HCC 2998 = assay: Growth inhibition of human HCC2998 cells after 48 hrs by SRB assay; details: HCC 2998, 48 h; outline: as §1
# HCT-116 = assay: Growth inhibition of human HCT116 cells after 48 hrs by SRB assay; details: HCT-116, 48 h; outline: as §1
# HCT-15 = assay: Growth inhibition of human HCT15 cells after 48 hrs by SRB assay; details: HCT-15, 48 h; outline: as §1
# HT-29 = assay: Growth inhibition of human HT-29 cells after 48 hrs by SRB assay; details: HT-29, 48 h; outline: as §1
# SW-620 = assay: Growth inhibition of human SW620 cells after 48 hrs by SRB assay; details: SW-620, 48 h; outline: as §1
# SF-268 = assay: Growth inhibition of human SF268 cells after 48 hrs by SRB assay; details: SF-268, 48 h; outline: as §1
# SF-295 = assay: Growth inhibition of human SF295 cells after 48 hrs by SRB assay; details: SF-295, 48 h; outline: as §1
# SF-539 = assay: Growth inhibition of human SF539 cells after 48 hrs by SRB assay; details: SF-539, 48 h; outline: as §1
# SNB-75 = assay: Growth inhibition of human SNB75 cells after 48 hrs by SRB assay; details: SNB-75, 48 h; outline: as §1
# U-251 = assay: Growth inhibition of human U251 cells after 48 hrs by SRB assay; details: U-251, 48 h; outline: as §1
# Malme-3M = assay: Growth inhibition of human MALME-3M cells after 48 hrs by SRB assay; outline: as §1
# M14 = assay: Growth inhibition of human M14 cells after 48 hrs by SRB assay; details: M14, 48 h; outline: as §1
# MDA-MB-435 = assay: Growth inhibition of human MDA-MB-435 cells after 48 hrs by SRB assay; details: MDA-MB-435, 48 h; outline: as §1
# SK-MEL-28 = assay: Growth inhibition of human SK-MEL-28 cells after 48 hrs by SRB assay; details: SK-MEL-28, 48 h; outline: as §1
# SK-MEL-5 = assay: Growth inhibition of human SK-MEL-5 cells after 48 hrs by SRB assay; details: SK-MEL-5, 48 h; outline: as §1
# UACC-62 = assay: Growth inhibition of human UACC62 cells after 48 hrs by SRB assay; details: UACC-62, 48 h; outline: as §1
# IGROV-1 = assay: Growth inhibition of human IGROV1 cells after 48 hrs by SRB assay; details: IGROV-1, 48 h; outline: as §1
# OVCAR-4 = assay: Growth inhibition of human OVCAR4 cells after 48 hrs by SRB assay; details: OVCAR-4, 48 h; outline: as §1
# OVCAR-8 = assay: Growth inhibition of human OVCAR8 cells after 48 hrs by SRB assay; details: OVCAR-8, 48 h; outline: as §1
# NCI/ADR-RES = assay: Growth inhibition of human NCI/ADR-RES cells after 48 hrs by SRB assay; outline: as §1
# SK-OV-3 = assay: Growth inhibition of human SKOV3 cells after 48 hrs by SRB assay; details: SK-OV-3, 48 h; outline: as §1
# 786-0 = assay: Growth inhibition of human 786-0 cells after 48 hrs by SRB assay; details: 786-0, 48 h; outline: as §1
# CAKI-1 = assay: Growth inhibition of human Caki1 cells after 48 hrs by SRB assay; details: CAKI-1, 48 h; outline: as §1
# UO-31 = assay: Growth inhibition of human UO31 cells after 48 hrs by SRB assay; details: UO-31, 48 h; outline: as §1
# DU-145 = assay: Growth inhibition of human DU145 cells after 48 hrs by SRB assay; details: DU-145, 48 h; outline: as §1
# [1] = Growth inhibition of human Hs 578T cells after 48 hrs by SRB assay; outline: as §1
# T47D = assay: Growth inhibition of human T47D cells after 48 hrs by SRB assay; outline: as §1
smiles,measurement,setting,value
COc1ccc(/C=C\c2cc(OC)c(OC)c(OC)c2)cc1O [COMBRETASTATIN A4],GI50,HL-60(TB),31.6 nM
same,TGI,HL-60(TB); read-out: pTGI (converted),63.1 nM
same,GI50,K562,31.6 nM
same,TGI,K562; read-out: pTGI (converted),2000 nM
same,GI50,SR,126 nM
same,TGI,SR; read-out: pTGI (converted),79400 nM
same,GI50,EKVX,398 nM
same,TGI,EKVX; read-out: pTGI (converted),79400 nM
same,GI50,HOP-62,200 nM
same,TGI,HOP-62; read-out: pTGI (converted),2510 nM
same,GI50,NCI-H322M,79.4 nM
same,TGI,NCI-H322M; read-out: pTGI (converted),79400 nM
same,GI50,NCI-H460,31.6 nM
same,TGI,NCI-H460; read-out: pTGI (converted),63100 nM
same,GI50,HCC 2998,50.1 nM
same,TGI,HCC 2998; read-out: pTGI (converted),1260 nM
same,GI50,HCT-116,31.6 nM
same,TGI,HCT-116; read-out: pTGI (converted),200 nM
same,GI50,HCT-15,31.6 nM
same,TGI,HCT-15; read-out: pTGI (converted),10000 nM
same,GI50,HT-29,631 nM
same,TGI,HT-29; read-out: pTGI (converted),6310 nM
same,GI50,SW-620,31.6 nM
same,TGI,SW-620; read-out: pTGI (converted),79400 nM
same,GI50,SF-268,126 nM
same,TGI,SF-268; read-out: pTGI (converted),50100 nM
same,GI50,SF-295,63.1 nM
same,TGI,SF-295; read-out: pTGI (converted),1260 nM
same,GI50,SF-539,39.8 nM
same,TGI,SF-539; read-out: pTGI (converted),200 nM
same,GI50,SNB-75,794 nM
same,TGI,SNB-75; read-out: pTGI (converted),25100 nM
same,GI50,U-251,50.1 nM
same,TGI,U-251; read-out: pTGI (converted),12600 nM
same,GI50,Malme-3M,501 nM
same,TGI,Malme-3M; read-out: pTGI (converted),79400 nM
same,GI50,M14,158 nM
same,TGI,M14; read-out: pTGI (converted),251 nM
same,GI50,MDA-MB-435,31.6 nM
same,TGI,MDA-MB-435; read-out: pTGI (converted),79.4 nM
same,GI50,SK-MEL-28,3160 nM
same,TGI,SK-MEL-28; read-out: pTGI (converted),50100 nM
same,GI50,SK-MEL-5,10 nM
same,TGI,SK-MEL-5; read-out: pTGI (converted),10 nM
same,GI50,UACC-62,10 nM
same,TGI,UACC-62; read-out: pTGI (converted),63100 nM
same,GI50,IGROV-1,63.1 nM
same,TGI,IGROV-1; read-out: pTGI (converted),63100 nM
same,GI50,OVCAR-4,251 nM
same,TGI,OVCAR-4; read-out: pTGI (converted),79400 nM
same,GI50,OVCAR-8,39.8 nM
same,TGI,OVCAR-8; read-out: pTGI (converted),39800 nM
same,GI50,NCI/ADR-RES,63.1 nM
same,TGI,NCI/ADR-RES; read-out: pTGI (converted),398 nM
same,GI50,SK-OV-3,31600 nM
same,TGI,SK-OV-3; read-out: pTGI (converted),> 100000 nM
same,GI50,786-0,19.9 nM
same,TGI,786-0; read-out: pTGI (converted),25100 nM
same,GI50,CAKI-1,39.8 nM
same,TGI,CAKI-1; read-out: pTGI (converted),15800 nM
same,GI50,UO-31,200 nM
same,TGI,UO-31; read-out: pTGI (converted),50100 nM
same,GI50,DU-145,10 nM
same,TGI,DU-145; read-out: pTGI (converted),> 100000 nM
same,GI50,[1],158 nM
same,TGI,[1]; read-out: pTGI (converted),7940 nM
same,GI50,T47D,50100 nM
same,TGI,T47D; read-out: pTGI (converted),> 100000 nM
